# Measured values published in article PMC6044864 (ACS Omega, 2017).
# Assays:
# [1] = Photodegradation; type: physicochemical; details: photostability; 10 μmol·L^–1 in 60% ACN/H2O/0.09% TFA; laser 440 nm; 0 to 50 min
# Method in brief: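 Test compound was irradiated in solution at room temperature with a pulsed 10 Hz laser at 440 nm for 50 min. UV/vis absorption spectra were recorded before irradiation and every 5 min. Absorbance maximum at 440 nm was plotted against time, and the change was taken as the difference between initial and final readings.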
# [2] = test system: Candida albicans cells; details: cited from earlier work
# [3] = test system: human erythrocytes; details: cited from earlier work
# [4] = test system: Trichosporon beigelii cells; details: cited from earlier work
# [5] = test system: HeLa cells; details: cited from earlier work
# [6] = test system: bacteria; details: cited from earlier work
Substance,Difference of absorbance at 440 nm in 50 min of exposure to light [1],Growth inhibition of Candida albicans cells [2],Hemolytic effect [3],Cell penetration and nuclear localisation [4],Cell penetration and nuclear localisation [5],Growth inhibition of bacteria [6]
5(6)-carboxyfluorescein [FAM],0.022,–,–,–,–,–
TAT peptide (47-58): carboxyl-free analogue of TAT(47-57)-NH2,–,inhibit the growth,without hemolytic effect,"penetrate, and localize in the nucleus","penetrate, and localize in the nucleus",inhibit the growth
